Data on 36 sequences can be found in the EternaBench riboswitch data.

The test system of this series is MS2 coat protein. As to the kind of experiment: apparent Kd, MS2 coat protein; higher = weaker binding; RNA-MaP array; FMN 200 µM where present. A digest of the protocol:
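Designs on Illumina sequencing-chip clusters, transcribed by stalled E. coli RNA polymerase, were exposed to SNAP-549-labelled MS2 coat protein in doubling steps from 0.7 or 1.5 nM up to 3 µM, without and then with constant ligand. The buffer held 100 mM Tris-HCl pH 7.5, 80 mM KCl, 4 mM MgCl2, BSA, DTT, yeast tRNA and Tween-20. Apparent Kd values are medians of filtered per-cluster binding-curve fits to green signal normalised to red-channel RNA signal and control-cluster median Fmax.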

[1] abbreviates: designed as: OFF switch for flavin mononucleotide, no ligand.
[2] abbreviates: ligand present: flavin mononucleotide, designed as: OFF switch for flavin mononucleotide.
The mark [3] stands for this setting: designed as: ON switch for flavin mononucleotide, no ligand.
Where [4] appears, read: ligand present: flavin mononucleotide, designed as: ON switch for flavin mononucleotide.

For orientation: apparent Kd means a dissociation constant that holds for the conditions of the assay. On to “GUUAGCUCGUGAGGAUAUACAACACUGCUUCGGCAGUGUAUUAAGAUCACAUGAGGAUCACCCAUGUAGAAGGCACGAGCUGAU”, for which the “apparent Kd” value by setting is: under setting [1], 12.8 nM; under setting [2], 256 nM.
For “AUAAUGCGAGGAUAUACAUGAGGAUCACCCAUGUAAUUCCAUCGGAGAGCCACAUUUCGUAGAAGGUGCAUUUA”, in that order: 15.4 nM and 15.4 nM.
For “GCUGCAUAGGCAGGAUAUACAAUAAUUCGAAUAAAAUAUAACGAAUUAACAUGAGGAUCACCCAUGUAGAAGGGCCUGUGCAGU”, the “apparent Kd” value under setting [1] came out at 6.32 nM and the “apparent Kd” value under setting [2] stood at 10.4 nM.
In the case of “UGGGUGGUAUGAGGAUAUGCGCGCGAAACGCGCGCAGAAGGCAUGUCAAUAGACAUGAGGAUCACCCAUGUAUUAUCCAUCCAA”, the “apparent Kd” value was found to be 412 nM under setting [3] and 28.3 nM under setting [4].
On to “GUCAUUAAACAGAAGGUGUUGUACAUGAGGAUCACCCAUGUUUAUCUAAUUAAAUUUGUAAUUAACAAGGAUAUGUACUAAUCG”, for which the “apparent Kd” value was 231 nM under setting [3] and 131 nM under setting [4].
Regarding “AGCUGUGGCAGAGGAUAUACUACUAUAAUCCAUUGCAAAUAGCGAUGGACAUGAGGAUCACCCAUGUAGAAGGCUGUCACAGCA”, the “apparent Kd” value is, setting by setting: under setting [1], 45.6 nM; under setting [2], 176 nM.
As for “CGUAGGAUGCAGAAGGCAUGAACAUGAGGAUCACCCAUGUUAAAAGACAUGAGGAUAUGCAUCCUACGAAAAGUGCGAAAGCAC”, the “apparent Kd” value by setting is: under setting [3], 5.15 nM; under setting [4], 4.54 nM.
Take “UCAUGAAGGAUAGGAUAUGGACAUGAGGAUCACCCAUGUACAUGGGAAUGAAUACUGAAUUUGUACUAGAAGGGUUACAUAAAU”: the “apparent Kd” value reads like this: under setting [1], 56.4 nM; under setting [2], 37 nM.
As for “ACUAAUAAGUGAGGAUAUACAUAAUUCAUAUCAGUAGAAGGCACAAUCCUCUUUACAUGAGGAUCACCCAUGUUAUAUAUAUAA”, the “apparent Kd” value amounted to 73.8 nM under setting [1] and 194 nM under setting [2].
For “GGAUAGGGCAGAGGAUAUACGUGCUAGAGAUACUAGCAAAAUUUCCUCACAUGAGGAUCACCCAUGUAGAAGGCUGUCCUAUCG”, in that order: 14.1 nM and 464 nM.
“CGCUGCCACGCAGGAUAUGCAUUGGAUUACAAUGCAGAAGGGCGAUUACAUGAGGAUCACCCAUGUGUUGGCAGUGAAGAAGAG”: the “apparent Kd” value came out at 1490 nM under setting [3] and 83.4 nM under setting [4].
For “AAAAAACAUGAGGAUCACCCAUGUCUUCGGACAUGAGGAUAUGUACAGACUUCGGUCUGUACAGAAGGCAUGUCAA”, the “apparent Kd” value by setting is: under setting [3], 166 nM; under setting [4], 23.2 nM.
Consider “GGAUAGGACAGAGGAUAUACGGAUAGGAUCUACUAUCUUCUUCAAAUAACAUGAGGAUCACCCAUGUAGAAGGCUGUCCUAUCG”, for which the “apparent Kd” value was found to be 16 nM under setting [1] and 31.9 nM under setting [2].
For “GUAGCAUGCCAAGGAUAUUCAUAUAAUAAGUAAACAUGAGGAUCACCCAUGUAGUGAGAGCCUUGGGAGAAGGUGGGAUGCUAC”, the “apparent Kd” value under setting [3] was 26.7 nM and the “apparent Kd” value under setting [4] was 41.9 nM.
Turning to “GUCGGAAACGACAAAAGUAUGGAUCCAGAAGGCAUGACACAUGAGGAUCACCCAUGUCUAAGAUAUGAGGAUAUGGAUCCAUAC”, the “apparent Kd” value stood at 4.97 nM under setting [3] and 4.71 nM under setting [4].
For the sequence “GGGUUCAUCGGAGGAUAUCAUGUAAAUACAUGAGGAUCACCCAUGUCGAUGGAGACAUCGGAGAUUGAGAAGGCCGAUGUACCG”, the “apparent Kd” value reads like this: under setting [3], 186 nM; under setting [4], 9.18 nM.
Regarding “GGCCCGGGAGGAUAUACAUGAGGAUCACCCAUGUGCGGGCCCGGGAUCCCGGGCCCGUGUAGAAGGCCCGGGCC”, the “apparent Kd” value by setting is: under setting [1], 13.4 nM; under setting [2], 16.5 nM.
Consider “CCACGGUAUGUAGGAUAUGCAUAGCAUUGCUAUGCAGAAGGACAUGAGGAUCACCCAUGUAUGUAUUCCAUACUAAUCCCGUGA”, for which the “apparent Kd” value is, setting by setting: under setting [1], 5.96 nM; under setting [2], 5.3 nM.
For “CUAUGCGGAAUAGGAUAUUCGUUCAUGAGGAUAGAAGAAGGGUUACAUGAGGAUCACCCAUGUAUGCACAUGAGGAUCCCUUAG”, the “apparent Kd” value runs as follows: under setting [1], 252 nM; under setting [2], 228 nM.
For “UGUCAAGCAGGAUAUGCACGUAAUAACAUGAGGAUCACCCAUGUGACCGAUUUAUAUUUUGCAGAAGGGCUUGUUU”, the “apparent Kd” value reads like this: under setting [1], 79.7 nM; under setting [2], 78.2 nM.
In the case of “GGACAUCCCACAGGAUAUGCUGGACUUUGUCCAGCAGAAGGGUGAAAACAUGAGGAUCACCCAUGUAGGAUGUCCAUAUUUAAU”, the “apparent Kd” value under setting [3] was 112 nM and the “apparent Kd” value under setting [4] turned out to be 643 nM.
“GCCAUCGCAUGAGGAUAUGCUCCGGUUUCCGGAGCAGAAGGCGUGUCAUUAGACAUGAGGAUCACCCAUGUAGUUAAGAUGGCA”: the “apparent Kd” value under setting [3] stood at 489 nM and the “apparent Kd” value under setting [4] is 21.3 nM.
For the sequence “AGUUAAUAUCGAGGAUAUCUCAUGAAUACAUGAGGAUCACCCAUGUGAAUGGGAGAAGGCGAUAUUAACAGCAUGUUACAUGCA”, the “apparent Kd” value under setting [3] amounted to 12.6 nM and the “apparent Kd” value under setting [4] was 6.52 nM.
As to “GUAUUUAGAUAAGGAUAUAAGUCUAGGACAUGAGGAUCACCCAUGUGUGUCUUAGAAGGUAUUUGGGUAAUAUUGUUACAGUAA”, the “apparent Kd” value reads like this: under setting [3], 160 nM; under setting [4], 114 nM.
On to “CCAUGAACAGGAUAUCUUCCUCCGAACAUGAGGAUCACCCAUGUAACUGUGUAGCAUGACAGAGAAGGGUUUAUGG”, for which the “apparent Kd” value is, setting by setting: under setting [1], 99.5 nM; under setting [2], 56.7 nM.
For “GGUCAACAUGAGGAUCACCCAUGUAAGCCAAGGCAAGGAUAUGGGUAUAGGGUACUAGGGUUAGAAGGUGCCAAUA”, the “apparent Kd” value under setting [3] came to 144 nM and the “apparent Kd” value under setting [4] was determined as 182 nM.
Turning to “UGUGUGUGGGCAGGAUAUGCAUGAAUAUAUAUGAUGUAGUAUGAUGUAACAUGAGGAUCACCCAUGUAGAAGGGCCGGUGUAUG”, the “apparent Kd” value runs as follows: under setting [1], 133 nM; under setting [2], 133 nM.
Turning to “GUGCCUUGGGAGAAGGUAUUAAGCAAAGCAAUAUAAGGAUAUUCAUACCGGAAACGGACAUGAGGAUCACCCAUGUGGCACAAA”, the “apparent Kd” value is, setting by setting: under setting [3], 713 nM; under setting [4], 233 nM.
Turning to “UCGACCAGCGCCGCUCGAACAUGAGGAUCACCCAUGUACUCCAGAAGGCCGCCCAAGUACGGAGUGGAGGAUAUGGAGGUUCUC”, the “apparent Kd” value came to 39.5 nM under setting [3] and 25.4 nM under setting [4].
For “UUGGACGUCGUAGGAUAUGUAGGAUAUUCCUACAUGAGGAUCACCCAUGUUCACAUGGAAGAAGGACAGAAGGACGAUGUCCAU”, the “apparent Kd” value was 502 nM under setting [3] and 5.8 nM under setting [4].
Take “GGUCGGAAUUUCGACGGCCUGAGGGAGGAUAUACAAGGCCGGCGUCGCACAUGAGGAUCACCCAUGUAGAAGGCCCAAGGCCUG”: the “apparent Kd” value runs as follows: under setting [1], 6 nM; under setting [2], 7.2 nM.
As for “AAGAGUGCAGGAUAUACUUGGUAGGGUAAGAUGAGUGAGUGACAUGAGGAUCACCCAUGUAGAAGGGCAGAGAG”, the “apparent Kd” value by setting is: under setting [1], 121 nM; under setting [2], 132 nM.
For the sequence “AAAUUGGUAGAGGAUAUCGGAUAGGAUUUAUUGCGAGAAGGCUGCACAUGAGGAUCACCCAUGUUCUGUUGGGA”, the “apparent Kd” value by setting is: under setting [1], 201 nM; under setting [2], 280 nM.
Take “GUAUCUUACCAAGGAUAUUUAAGAUUUGUGUAGACAUGAGGAUCACCCAUGUGGCCUUAGUCACGGGAGAAGGUGGUUUGAUAC”: the “apparent Kd” value under setting [3] was 940 nM and the “apparent Kd” value under setting [4] was determined as 492 nM.
For the sequence “UUGAAUUUAAACAUGAGGAUCACCCAUGUGUCAUAGUUGAUAUAGGAUAUGCUUAUACUUUGAAAGCAGAAGGAUGACGAUACU”, the “apparent Kd” value runs as follows: under setting [3], 26.3 nM; under setting [4], 11.9 nM.
For “ACGAUGUCAGGAUAUCGAUCACGGGUCUGAAGACACGUGUUUGAGAAGGGACAUGAGGAUCACCCAUGUGUCUC”, the “apparent Kd” value runs as follows: under setting [1], 122 nM; under setting [2], 314 nM.
